Results taken from article PMC5614578 (Biochemistry and Biophysics Reports, 2017).
Entries after “also recorded” stand apart in the source; their conditions may differ. Read-outs that look alike come from different tables or passages of the source.

Tests used:
[1] = biological target: T1, System xC^- cystine/glutamate antiporter (SXC) (Rattus norvegicus, UniProt A0A8I6AB70); test: LPS-induced glutamate release from primary microglia; assay type: cell-based; settings: for Inhibition of LPS-induced glutamate release (result in words): LPS-treated rat primary microglia
Method in brief: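 Rat primary microglia were taken from 14–21-day mixed glial cultures of 1–2-day pup brains by shaking at 200 rpm for 2 h at 37 °C. Cells were plated at 50,000/well on poly-D-Lys and switched after 24 h to serum-free, phenol red-free DMEM with 2 mM glutamine and 0.2 mM cystine. Test compound (8 concentrations, 10 pM–100 μM, 0.1% DMSO final, duplicate or triplicate) was added 15 min before 1 μg/ml LPS for 24 h. Extracellular glutamate was read by enzyme-coupled Amplex UltraRed fluorescence against a glutamate standard curve, with cell-free counter-screens.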

[2] = biological target: T1, System xC^- cystine/glutamate antiporter (SXC); test: [14C]-cystine uptake by LPS-activated primary microglia; assay type: cell-based
Method in brief: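 Microglia were exposed for 24 h to HBSS or LPS (in HBSS) in DMEM with 0.2 mM cystine. An aliquot of that medium was checked for glutamate release to confirm activation. Medium was then replaced and uptake was measured over 15 min in EBSS with [¹⁴C]-cystine tracer (45 μCi/μmol, 10 μM), with LPS ± test compound. Specific uptake was obtained by subtracting a background control. Values average at least four determinations.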

[3] = test system: ferroptosis; settings: read-out: EC50 for induction of ferroptosis; cited from earlier work
[4] = biological target: T1, System xC^- cystine/glutamate antiporter (SXC); settings: 1 mM; used for background control; stated as known, no reference given; cited from earlier work
[5] = test system: rat primary microglia; assay type: cell-based; settings: 24 h treatment; Pam3CSK4 10 µg/ml, poly I:C 50 µg/ml, Tat 1 µM, LPS 1 µg/ml
Method in brief: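 Primary microglia were isolated from neonatal rat mixed glial cultures by shaking and kept in serum-free, phenol red-free DMEM with 2 mM glutamine and 0.2 mM cystine. Cells were stimulated for 24 h with the activator. Extracellular glutamate was quantified by enzyme-coupled Amplex UltraRed fluorescence against a standard curve, linear over 0.5–64 μM glutamate.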

T1 sequence (A0A8I6AB70 1-502): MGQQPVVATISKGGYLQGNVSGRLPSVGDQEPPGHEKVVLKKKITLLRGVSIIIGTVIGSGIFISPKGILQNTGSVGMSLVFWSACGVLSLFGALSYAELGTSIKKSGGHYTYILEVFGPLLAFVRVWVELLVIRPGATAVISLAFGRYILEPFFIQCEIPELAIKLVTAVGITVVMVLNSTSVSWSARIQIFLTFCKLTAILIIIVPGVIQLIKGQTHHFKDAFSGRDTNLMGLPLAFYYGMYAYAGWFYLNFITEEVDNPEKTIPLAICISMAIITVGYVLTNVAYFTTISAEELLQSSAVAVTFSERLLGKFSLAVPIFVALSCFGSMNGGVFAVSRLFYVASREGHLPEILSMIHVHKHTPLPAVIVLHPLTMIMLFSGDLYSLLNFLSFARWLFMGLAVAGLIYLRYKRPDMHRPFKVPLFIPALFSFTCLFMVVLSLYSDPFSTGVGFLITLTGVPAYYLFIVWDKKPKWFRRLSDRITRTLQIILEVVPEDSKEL
T1 sequence (Q794F9 whole entry partner): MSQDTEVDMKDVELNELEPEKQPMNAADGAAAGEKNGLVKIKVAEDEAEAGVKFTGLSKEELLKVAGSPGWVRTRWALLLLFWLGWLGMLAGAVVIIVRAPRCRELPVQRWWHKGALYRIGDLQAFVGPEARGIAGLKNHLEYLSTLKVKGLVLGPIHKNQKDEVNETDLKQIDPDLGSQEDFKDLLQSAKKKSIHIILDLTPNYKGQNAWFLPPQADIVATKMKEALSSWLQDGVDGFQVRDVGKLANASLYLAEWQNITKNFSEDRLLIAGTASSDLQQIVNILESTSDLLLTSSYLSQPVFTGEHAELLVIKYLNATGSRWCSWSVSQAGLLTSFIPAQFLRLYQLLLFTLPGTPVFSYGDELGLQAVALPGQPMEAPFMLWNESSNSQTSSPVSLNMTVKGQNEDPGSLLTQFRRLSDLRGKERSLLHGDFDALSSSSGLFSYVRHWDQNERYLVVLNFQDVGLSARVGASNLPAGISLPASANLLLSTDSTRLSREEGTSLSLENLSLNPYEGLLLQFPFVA

For `CC(C)Oc1ccccc1-n1c(CN2CCN(C(=O)COc3ccc(Cl)cc3)CC2)nc2ccccc2c1=O` [13MEW76], the “Inhibition of LPS-induced glutamate release (result in words)” value [1] was “did not affect inhibitory activity”.

For `CCOc1ccccc1-n1c(C(C)N2CCN(C(=O)COc3ccccc3)CC2)nc2ccccc2c1=O` (stereo not shown) [35MEW13], the “Inhibition of LPS-induced glutamate release (result in words)” value [1] was “abolished inhibitory activity”.

In the case of `CCOc1ccccc1-n1c(C(C)N2CCN(C(C)=O)CC2)nc2ccccc2c1=O` (stereo not shown) [Erastin A8], the “Inhibition of cystine uptake (result in words)” value (from here on “Inhibition of cystine uptake”) [2] is reported as “inactive” and the “Inhibition of LPS-induced glutamate release (result in words)” value [1] is reported as “abolished inhibitory activity; also recorded: inactive”.

For `N[C@@H](C(=O)O)c1ccc(C(=O)O)cc1` [R-4CPG], the “Inhibition of cystine uptake” value [2] was “failed to inhibit”, the “Inhibition of cystine uptake” value ([2]; listed as (R)-4-CPG) was “did not inhibit” and the “Inhibition of LPS-induced glutamate release (result in words)” value [1] was “failed to inhibit”. For the same molecule, the “Inhibition of LPS-induced glutamate release (result in words)” value ([1]; listed as (R)-4-CPG) was “did not inhibit”.

For `N[C@H](C(=O)O)c1ccc(C(=O)O)cc1` [S-4CPG, (S)-4-carboxyphenyl glycine], the “Inhibition of cystine uptake” value [2] was “blocked” and the “Inhibition of LPS-induced glutamate release (result in words)” value [1] was “blocked”.

For `CCOc1ccccc1-n1c(C(C)N2CCN(C(=O)COc3ccc(Cl)cc3)CC2)nc2ccccc2c1=O` (stereo not shown) [erastin], the “Inhibition of cystine uptake” value [2] is given as “blocked”, the EC50 [3] is given as 1200 nM and the EC50 [1] is given as 130 ± 40 nM. For the same molecule, the “Inhibition of LPS-induced glutamate release (result in words)” value [1] was “blocked”.

In the case of `O=C(O)c1cc(/N=N/c2ccc(S(=O)(=O)Nc3ccccn3)cc2)ccc1O` [sulfasalazine], the “Inhibition of cystine uptake” value [2] is given as “blocked”, the “Inhibition of LPS-induced glutamate release (result in words)” value [1] is given as “blocked” and the “Inhibition of SXC activity (result in words)” value [4] is given as “completely inhibit”.

For “polyinosinic: polycytidylic acid [poly I:C]”, the “Induction of glutamate release (result in words)” value [5] was “Significant glutamate release”.

B1: HIV-1 Tat1–86 protein: HIV-1 Tat1–86 protein obtained from Diatheva, microglia activator (protein, UniProt P04608 1-86, looked up)
Protein Tat: MEPVDPRLEPWKHPGSQPKTACTNCYCKKCCFHCQVCFITKALGISYGRKKRRQRRRAHQNSQTHQASLSKQPTSQPRGDPTGPKE
With B1 the “Induction of glutamate release (result in words)” value [5] was “Significant glutamate release”.
